Results from different studies.
Organism: Escherichia coli
Effect on: microbial growth

SMILES | method | cell line | strain | time | setting | MIC
N=C(N)c1ccc(OCc2ccccc2COc2ccc(C(=N)N)cc2)cc1 | – | – | BW25113 | – | – | > 200 µg/mL
CC(C)Oc1c(NC(=O)c2ccc(NC(=O)[C@H](CC(N)=O)NC(=O)c3ccc(NC(=O)c4ccc(C#N)c(Cl)c4)cc3)cc2)ccc(C(=O)Nc2ccc(C(=O)O)cc2)c1O | – | – | DSM1116 | – | – | < 0.03 µg/mL
N=C(N)c1ccc(OCc2cc(COc3ccc(C(=N)N)cc3)cc(-c3ccccc3)c2)cc1 | broth dilution | – | ATCC25922 | – | – | 100 µg/mL
O=c1[nH]cc(F)c(=O)[nH]1 | broth dilution | – | – | 24 h | – | > 32 µg/mL
N=C(N)c1ccc(OCc2cccc(COc3ccc(C(=N)N)cc3)c2)cc1 | broth dilution | – | W3110 | – | – | 100 µg/mL
CC(C)Oc1c(NC(=O)c2ccc(NC(=O)[C@H](CC(N)=O)NC(=O)c3ccc(NC(=O)c4ccc(C#N)cc4)cc3)cc2)ccc(C(=O)Nc2cc(C(=O)O)n(C)c2)c1O | – | – | DSM1116 | – | – | 0.5 µg/mL
Cc1ccc2nc(-c3ccccc3Cl)[nH]c2c1 | broth dilution | – | ATCC25922 | – | – | 64 µg/mL
c1ccc(NCc2ccc(Oc3ccccn3)cc2)cc1 | – | – | – | – | – | > 25 µg/mL
N=C(N)c1ccc(OCc2cc(Br)cc(COc3ccc(C(=N)N)cc3)c2)cc1 | – | – | BW25113 | – | – | > 100 µg/mL
O=C(Nc1ncc([N+](=O)[O-])s1)c1cccc(C(F)(F)F)c1 | – | – | – | – | – | < 50 µM
N=C(N)c1ccccc1OCc1ccccc1COc1ccccc1C(=N)N | broth dilution | – | BW25113 | – | – | > 200 µg/mL
CSc1ccc(-c2nc3ccccc3[nH]2)cc1 | broth dilution | – | ATCC25922 | – | – | 64 µg/mL
COc1c(C)c(OS(=O)(=O)c2ccc3ccccc3c2)c(C)c(O)c1C(=O)/C=C/c1ccccc1 | broth dilution | – | ATCC25922 | – | – | 5000 µg/mL
Cc1ccc2nc(-c3ccccc3O)[nH]c2c1 | broth dilution | – | ATCC25922 | – | – | 128 µg/mL
C[C@@H](O)[C@H]1C(=O)N2C(C(=O)O)=C(S[C@@H]3CN[C@H](C(=O)N(C)C)C3)[C@H](C)[C@H]12 | broth dilution | – | – | 24 h | – | 0.0312 µg/mL
CC1=NN(CNC(=O)c2ccccn2)C(=O)C1=NNn1c(-c2ccccc2)nc2ccccc2c1=O | broth dilution | – | – | 24 h | – | 52 µM
N=C(N)c1ccc(OCc2ccc(Br)cc2COc2ccc(C(=N)N)cc2)cc1 | broth dilution | – | ATCC25922 | – | – | > 200 µg/mL
Cc1ccc(C)n1-c1ccc(-c2nnc(-c3ccc(N(C)C)cc3)[nH]2)cc1 | broth dilution | – | ATCC10536 | 18 h | – | 250 µg/mL
CCCCCCC/C=C/C(=O)N1C(=O)/C(=C(\O)c2ccc(O)cc2)C(=O)C1CC(C)C (stereo not drawn) | – | K12 | K12 | – | – | > 200 µg/mL
CC1=NN(CNc2ccc(O)cc2)C(=O)C1=NNn1c(-c2ccccc2)nc2ccccc2c1=O | broth dilution | – | – | 24 h | – | 107 µM
Fc1ccc(NCc2ccc(Oc3ccccn3)cc2)cc1 | – | – | – | – | – | > 12.5 µg/mL
Cc1c(CN(C)C(=O)/C=C/c2cnc3c(c2)CC(NC(=O)OC(C)(C)C)C(=O)N3)oc2ccccc12 (stereo not drawn) | broth dilution | – | BAA2340 | – | clinical isolate | > 32 µg/mL
CCCCCCC/C=C/C(=O)N1C(=O)/C(=C(\O)c2ccccc2)C(=O)C1CC(C)C (stereo not drawn) | – | K12 | K12 | – | – | > 200 µg/mL
NC1CCCCc2c1[nH]c1ccc(Br)cc21 (stereo not drawn) | broth dilution | – | ATCC25922 | – | – | 16 µg/mL
N=C(N)c1ccc(OCCCCCOc2ccc(C(=N)N)cc2)cc1 | broth dilution | – | ATCC25922 | – | – | 200 µg/mL
CC(C)(O/N=C(\C(=O)N[C@@H]1C(=O)N2C(C(=O)[O-])=C(C[n+]3ccccc3)CS[C@H]12)c1csc(N)n1)C(=O)O | broth dilution | – | ATCC25922 | – | – | 0.25 µg/mL
CC(=O)NCN1N=C(C)C(=NNn2c(-c3ccccc3)nc3ccccc3c2=O)C1=O | broth dilution | – | – | 24 h | – | 59.9 µM

SMILES | method | cell line | strain | time | setting | MIC
CC1(C)S[C@@H]2[C@H](NC(=O)[C@H](N)c3ccccc3)C(=O)N2[C@H]1C(=O)O | broth dilution | – | ATCC25922 | 16 h | – | 0.3 µg/mL
CNc1cccc2cc(C(=O)NCc3ccc(C(=O)O)cc3)c(=O)[nH]c12 | broth dilution | – | ATCC25922 | – | – | > 64 µg/mL
COc1c(C)c(OS(=O)(=O)c2ccc3ccccc3c2)c(C)c(OS(=O)(=O)c2ccc3ccccc3c2)c1C(=O)/C=C/c1ccccc1 | broth dilution | – | ATCC25922 | – | – | 5000 µg/mL
CCCCCCC/C=C/C(=O)N1C(=O)/C(=C(/C)O)C(=O)C1Cc1ccc(O)cc1 (stereo not drawn) | – | K12 | K12 | – | – | > 200 µg/mL
CCCCCCCCCC(=O)Oc1c(C)c(O)c(C(=O)/C=C/c2ccccc2)c(OC)c1C | broth dilution | – | ATCC25922 | – | – | 5000 µg/mL
Cc1ccc2nc(-c3ccc([N+](=O)[O-])cc3)n(Cc3ccc(Cl)cc3)c2c1 | broth dilution | – | ATCC25922 | – | – | 64 µg/mL
CCCCCCC#Cc1cncc(-c2nnc(SCc3ccc(C#N)cc3)n2C)c1 | – | – | – | – | – | ≥ 20 µg/mL
CC1(C)S[C@@H]2[C@H](NC(=O)[C@H](N)c3ccccc3)C(=O)N2[C@H]1C(=O)O | broth dilution | – | ATCC25922 | – | – | 4 µg/mL
Cc1ccc2nc(-c3ccc(Cl)c(Cl)c3)[nH]c2c1 | broth dilution | – | ATCC25922 | – | – | 32 µg/mL
CCCc1nc(Cl)c2c(c1O)C(=O)C1=C(O)[C@]3(O)C(=O)C(C(N)=O)=C(O)[C@@H](N(C)C)[C@@H]3C[C@@H]1C2.Cl | broth dilution | – | ATCC25922 | – | – | 16 µg/mL
Cc1ccc(C)n1-c1ccc(-c2nnc(-c3ccccc3[N+](=O)[O-])[nH]2)cc1 | broth dilution | – | ATCC10536 | 18 h | – | 250 µg/mL
C[C@H](CCC(=O)NCCCNCCCCNCCCN)[C@H]1CC[C@H]2[C@@H]3CC[C@@H]4C[C@H](O)CC[C@]4(C)[C@H]3CC[C@]12C | broth dilution | – | MG1655 | 20 h | – | 128 µg/mL
CC(C)Oc1c(NC(=O)c2ccc(NC(=O)[C@H](CC(N)=O)NC(=O)c3ccc(NC(=O)C(C)Sc4ccc(C#N)cc4)cc3)cc2)ccc(C(=O)Nc2ccc(C(=O)O)cc2)c1O (stereo partly drawn) | – | – | DSM1116 | – | – | 0.25 µg/mL
N=C(N)c1ccc(OCCC(CCOc2ccc(C(=N)N)cc2)c2ccccc2)cc1 (stereo not drawn) | broth dilution | – | BW25113 | – | – | > 200 µg/mL
Cc1ccc2nc(-c3ccncc3)[nH]c2c1 | broth dilution | – | ATCC25922 | – | – | 64 µg/mL
Cc1cc(C(=O)Nc2ccc(C(=O)N[C@@H](CC(N)=O)C(=O)Nc3ccc(C(=O)Nc4ccc(C(=O)Nc5ccc(C(=O)O)cc5)c(O)c4OC(C)C)cc3)cc2)ccc1C#N | – | – | DSM1116 | – | – | 0.5 µg/mL
Cc1ccc2nc(-c3cccnc3)[nH]c2c1 | broth dilution | – | ATCC25922 | – | – | 128 µg/mL
Cc1cccc2nc(-c3ccc([N+](=O)[O-])o3)[nH]c12 | broth dilution | – | ATTC25922 | – | – | 4 µg/mL
CC(C)Oc1c(NC(=O)c2ccc(NC(=O)[C@H](CC(N)=O)NC(=O)c3ccc(NC(=O)c4ccc(C#N)cc4)cc3)cc2)ccc(C(=O)Nc2ccc(C(=O)O)cc2)c1O | – | – | DSM1116 | – | – | 0.5 µg/mL
O=C(CCc1ccc(O)c(O)c1)NCCCCCCCC[P+](c1ccccc1)(c1ccccc1)c1ccccc1.[Br-] | broth dilution | – | ATCC25922 | 18 h | – | > 32 µg/mL
CCCCCCC/C=C/C(=O)N1C(=O)/C(=C(/C)O)C(=O)C1CCC(=O)O (stereo not drawn) | – | K12 | K12 | – | – | > 200 µg/mL
Cn1cc(NC(=O)C(CC(N)=O)NC(=O)c2ccc(NC(=O)c3ccc(C#N)cc3)cc2)cc1-c1nc2ccc(C(=O)Nc3ccc(C(=O)O)cc3)c(O)c2[nH]1 (stereo not drawn) | – | – | DSM1116 | – | – | > 64 µg/mL
CCOc1ccc(-c2nc3ccccc3n2Cc2ccccc2)cc1 | broth dilution | – | ATCC25922 | – | – | 64 µg/mL
CC(C)Oc1c(NC(=O)c2ccc(NC(=O)[C@H](CC(N)=O)NC(=O)c3ccc(NC(=O)c4ccc([N+](=O)[O-])c(OC(C)C)c4O)cc3)cc2)ccc(C(=O)Nc2ccc(C(=O)O)cc2)c1O | – | – | DSM1116 | – | – | > 64 µg/mL
O=C(CCCCCC[P+](c1ccccc1)(c1ccccc1)c1ccccc1)Nc1cc(O)c(O)c(O)c1.[Br-] | broth dilution | – | ATCC25922 | 18 h | – | > 32 µg/mL
CC(C)Oc1c(NC(=O)c2ccc(NC(=O)[C@H](CC(N)=O)NC(=O)c3ccc(NC(=O)Cc4ccc(C#N)cc4)cc3)cc2)ccc(C(=O)Nc2ccc(C(=O)O)cc2)c1O | – | – | DSM1116 | – | – | 1 µg/mL
Cc1ccc(C)n1-c1ccc(C(=O)NNC=O)cc1 | broth dilution | – | ATCC10536 | 18 h | – | 31.2 µg/mL
